Laboratory results published in ChEMBL document CHEMBL3112587, “Cytotoxic activity assessment, QSAR and docking study of novel bis-carboxamide derivatives of 4-pyrones synthesized by Ugi four-component reaction” (Eur J Med Chem, 2013).

How the values were obtained:
Type in all cases: functional, cell-based
MCF7 = assay: Cytotoxicity against human MCF7 cells after 72 hrs by MTT assay
How it was run: (§1)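 RPMI 1640 with penicillin/streptomycin and 10% FBS (20% for HL-60), 37 °C, 5% CO2. Seeding was 40,000 HL-60 (suspension), 50,000 LS180 or 30,000 MCF-7 (monolayer) cells/ml, overnight. Half the medium was replaced with 3-4 compound concentrations in duplicate (DMSO ≤0.5% final), 72 h, then MTT 0.5 mg/ml for 4 h. Read 570 nm minus 655 nm. IC50 versus untreated control by linear regression, mean ± SD.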

HL-60 = assay: Cytotoxicity against human HL60 cells after 72 hrs by MTT assay; how it was run: as §1
[1] = Cytotoxicity against human LS180 cells after 72 hrs by MTT assay
How it was run: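 Seeding was 40,000 HL-60 (suspension), 50,000 LS180 or 30,000 MCF-7 (monolayer) cells/ml, overnight. Half the medium was replaced with 3-4 compound concentrations in duplicate (DMSO ≤0.5% final), 72 h, then MTT 0.5 mg/ml for 4 h. IC50 versus untreated control by linear regression, mean ± SD.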

[2] = Homo sapiens, HL-60, 72 h, read-out: IC50
[3] = Homo sapiens, HL-60, 72 h, read-out: pIC50 (converted)
[4] = Homo sapiens, MCF7, 72 h, read-out: IC50
[5] = Homo sapiens, LS180, 72 h, read-out: IC50

Structure (SMILES)	IC50 (MCF7; mcf7)	IC50 (HL-60; [2]) [µM]	IC50 (HL-60; [3]) [µM]	IC50 ([1]; ls180)	IC50 (MCF7; [4]) [µM]	IC50 [1, 5] [µM]	IC50 (HL-60; hl-60)
Cc1ccc(N(C(=O)c2ccccc2Cl)C(C(=O)NC2CCCCC2)c2cc(=O)cc(-c3ccccc3)o2)cc1 (stereo unspecified)	Not Active	22.2	22.4	Not Active			
Cc1ccc(N(C(=O)c2ccccc2Cl)C(C(=O)NC2CCCCC2)c2cc(=O)c(OCc3ccccc3)co2)cc1 (stereo unspecified)		12.1	12		56.3	63	
O=C(NC1CCCCC1)C(c1cc(=O)c(OCc2ccccc2)co1)N(C(=O)c1ccccc1)c1ccc(Cl)cc1 (stereo unspecified)	Not Active	14.7	14.8	Not Active			
O=C(NC1CCCCC1)C(c1cc(=O)c(OCc2ccccc2)co1)N(C(=O)c1ccccc1Cl)c1ccc(Cl)cc1 (stereo unspecified)		30.5	30.2	Not Active	168		
COc1ccc(N(C(=O)c2ccccc2Cl)C(C(=O)NC2CCCCC2)c2cc(=O)cc(-c3ccccc3)o2)cc1 (stereo unspecified)	Not Active			Not Active			Not Active
Cc1ccc(N(C(=O)c2ccccc2)C(C(=O)NC(C)(C)C)c2cc(=O)cc(-c3ccccc3)o2)cc1 (stereo unspecified)		33	33.1		54.9	122	
COc1ccc(N(C(=O)c2ccccc2Cl)C(C(=O)NC(C)(C)C)c2cc(=O)c(OCc3ccccc3)co2)cc1 (stereo unspecified)		52.9	52.5		47.2	77.3	
O=C(NC1CCCCC1)C(c1cc(=O)c(OCc2ccccc2)co1)N(C(=O)c1ccccc1Cl)c1ccccc1 (stereo unspecified)		66.2	66.1		84.2	97.3	
CCCCc1ccc(N(C(=O)c2ccccc2Cl)C(C(=O)NC(C)(C)C)c2cc(=O)c(OCc3ccccc3)co2)cc1 (stereo unspecified)		16.2	16.2		28.6	88.2	
Cc1ccc(N(C(=O)c2ccccc2)C(C(=O)NC2CCCCC2)c2cc(=O)c(OCc3ccccc3)co2)cc1 (stereo unspecified)		11.3	11.2		11.2	20.2	
COc1cccc2c1C(=O)c1c(O)c3c(c(O)c1C2=O)C[C@@](O)(C(=O)CO)C[C@@H]3O[C@H]1C[C@H](N)[C@H](O)[C@H](C)O1 [DOXORUBICIN]		0.01					
O=C(NC1CCCCC1)C(c1cc(=O)cc(-c2ccccc2)o1)N(C(=O)c1ccccc1Cl)c1ccccc1 (stereo unspecified)	Not Active	72	72.4	Not Active			
CC(C)(C)NC(=O)C(c1cc(=O)c(OCc2ccccc2)co1)N(C(=O)c1ccccc1)c1ccccc1 (stereo unspecified)		57.3	57.5	Not Active	63.1		
COc1ccc(N(C(=O)c2ccccc2Cl)C(C(=O)NC(C)(C)C)c2cc(=O)cc(-c3ccccc3)o2)cc1 (stereo unspecified)		13.8	13.8		9.1	16.1	
Cc1ccc(N(C(=O)c2ccccc2Cl)C(C(=O)NC(C)(C)C)c2cc(=O)c(OCc3ccccc3)co2)cc1 (stereo unspecified)		42	41.7		53.8	88.3	
